The source made the active and inactive calls. No cut-off for these calls is given here.
Key:
HL-60 = experiment: Cytotoxicity against human HL60 cells after 72 hrs by MTT assay; assay type: functional, cell-based; conditions: HL-60, 72 h
HeLa [1] = experiment: Cytotoxicity against human HeLa cells after 72 hrs by MTT assay; assay type: functional, cell-based
HT-29 [2] = experiment: Cytotoxicity against human HT-29 cells after 72 hrs by MTT assay; assay type: functional, cell-based; conditions: HT-29, 72 h
MCF7 = experiment: Cytotoxicity against human MCF7 cells after 72 hrs by MTT assay; assay type: functional, cell-based; conditions: MCF7, 72 h
[3] = Cytotoxicity against human SEM cells after 72 hrs by MTT assay; assay type: functional, cell-based
Summary of the method: (§1)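 Cells plated at 8 × 10^3 per well, 18 h at 37 °C, 5% CO2, then fresh medium with graded compound concentrations (DMSO ≤0.25%) for 72 h. Jurkat, SEM, HL-60 grown in RPMI-1640; A549, HeLa, HT-29, MCF-7 in DMEM; 10% FBS with penicillin/streptomycin. MTT viability read-out; IC50 vs 0.25% DMSO controls; mean ± SE of at least three independent experiments.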

A549 [4] = experiment: Cytotoxicity against human A549 cells after 72 hrs by MTT assay; assay type: functional, cell-based; conditions: A549, 72 h
CCRF-CEM [5] = experiment: Resistance index, ratio of IC50 for human CEM/VBL100 cells to IC50 for human CEM cells; assay type: functional
Summary of the method: (§2)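 MTT viability test: 8 × 10^3 cells per well settled 18 h at 37 °C, 5% CO2, then given fresh medium with compound (from 10 mM DMSO stocks, final DMSO ≤0.25%) for 72 h. […] CEMVbl-100 is a vinblastine-selected P-gp line; LoVoDoxo is grown in Ham's F12 with 0.1 μg/mL doxorubicin. Resistance index = resistant IC50/parental IC50.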

[6] = Cytotoxicity against human CEM/VBL100 cells after 72 hrs by MTT assay; assay type: functional, cell-based; conditions: CEM/VBL100, 72 h; summary of the method: as §2
CCRF-CEM [7] = experiment: Cytotoxicity against human CEM cells after 72 hrs by MTT assay; assay type: functional, cell-based; summary of the method: as §2
Jurkat [8] = experiment: Cytotoxicity against human Jurkat cells after 72 hrs by MTT assay; assay type: functional, cell-based; summary of the method: as §1
Bos taurus [9] = organism: Bos taurus; experiment: Displacement of [3H]colchicine from bovine brain tubulin at 5 uM after 20 mins by turbidimetric analysis
[10] = Inhibition of bovine brain tubulin polymerization after 20 mins by turbidimetric analysis; set-up: species or system Bos taurus
Summary of the method: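 Bovine brain tubulin (10 μM) preincubated with varying compound concentrations in glutamate buffer at 30 °C, chilled to 0 °C, 0.4 mM GTP added, then warmed to 30 °C in a recording spectrophotometer.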

Bos taurus [11] = organism: Bos taurus; experiment: Displacement of [3H]colchicine from bovine brain tubulin at 1 uM after 20 mins by turbidimetric analysis
HeLa [12] = experiment: Cell cycle arrest in human HeLa cells assessed as accumulation at G2/M phase after 24 hrs by propidium iodide staining-based flow cytometry; assay type: functional
Summary of the method: (§3)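 Jurkat, HT-29 and HeLa cells in exponential growth (5 × 10^5 cells) treated 24 h at a range of concentrations. Fixed in ice-cold 70% ethanol, lysed with buffer containing RNase A and 0.1% Triton X-100, stained with propidium iodide. DNA content read by flow cytometry and the percentage of cells per cycle phase derived from DNA histograms.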

A549 [13] = experiment: Resistance index, ratio of IC50 for human A549-T12 cells to IC50 for human A549 cells; assay type: functional
Summary of the method: (§4)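 Mean ± SE of at least three independent experiments. Resistance ratio = IC50 in resistant line/IC50 in nonresistant line.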

HeLa [14] = experiment: Cell cycle arrest in human HeLa cells assessed as accumulation at G2/M phase at >20 nM after 24 hrs by propidium iodide staining-based flow cytometry; assay type: functional; summary of the method: as §3
LoVo [15] = experiment: Cytotoxicity against human LoVo cells after 72 hrs by MTT assay; assay type: functional, cell-based; summary of the method: as §2
HT-29 [16] = experiment: Cell cycle arrest in human HT-29 cells assessed as accumulation at G2/M phase after 24 hrs by propidium iodide staining-based flow cytometry; assay type: functional; summary of the method: as §3
HeLa [17] = experiment: Induction of apoptosis in human HeLa cells assessed as mitochondrial membrane depolarization at 10 to 100 nM by JC-1 staining; assay type: functional, cell-based; conditions: TDE = time-dependent effect
Summary of the method: (§5)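 HeLa cells treated 24 or 48 h, then stained with the potentiometric dye JC-1. Proportion of cells with depolarised mitochondria read by flow cytometry. Mean ± SEM of three independent experiments.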

HeLa [18] = experiment: Induction of apoptosis in human HeLa cells assessed as ROS production at 10 to 100 nM after 24 to 48 hrs by HE staining-based flow cytometry relative to control; assay type: functional, cell-based
Summary of the method: (§6)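 HeLa cells treated 24 or 48 h, then stained with H2-DCFDA or hydroethidine. ROS read by flow cytometry against untreated control. Mean ± SEM of three independent experiments.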

HT-29 [19] = experiment: Cell cycle arrest in human HT-29 cells assessed as accumulation at G2/M phase at >20 nM after 24 hrs by propidium iodide staining-based flow cytometry; assay type: functional; summary of the method: as §3
[20] = Cytotoxicity against human A549-T12 cells after 72 hrs by MTT assay; assay type: functional, cell-based; conditions: A549, 72 h; summary of the method: as §4
HeLa [21] = experiment: Induction of apoptosis in human HeLa cells assessed as early apoptotic cells after 24 to 48 hrs by annexin V-FITC/Propidium iodide staining-based flow cytometry; assay type: functional, cell-based
Summary of the method: (§7)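 HeLa cells treated 24 or 48 h, then co-labelled with annexin-V–FITC and propidium iodide. Flow cytometry with 488 nm excitation and emission at 525 nm (FITC) and 585 nm (PI); early apoptotic cells counted as annexin-V+/PI−. Mean ± SEM of three independent experiments.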

HeLa [22] = experiment: Induction of apoptosis in human HeLa cells assessed as mitochondrial membrane depolarization after 24 to 48 hrs by JC-1 staining; assay type: functional, cell-based; summary of the method: as §5
Jurkat [23] = experiment: Cell cycle arrest in human Jurkat cells assessed as accumulation at G2/M phase after 24 hrs by propidium iodide staining-based flow cytometry; assay type: functional; summary of the method: as §3
HeLa [24] = experiment: Cell cycle arrest in human HeLa cells assessed as accumulation at G2/M phase at 20 nM after 24 hrs by propidium iodide staining-based flow cytometry; assay type: functional; summary of the method: as §3
PBL = experiment: Cytotoxicity against human PHA-stimulated PBL cells after 72 hrs by MTT assay; assay type: cell-based
Summary of the method: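 Peripheral blood lymphocytes from healthy donors isolated on a Lymphoprep gradient and rested overnight in RPMI-1640 with 10% FBS. Nonadherent cells at 5 × 10^5 cells/mL, with 2.5 μg/mL PHA for proliferating cultures or without it for resting ones. Compound exposure 72 h, viability by MTT. Mean ± SEM of three experiments.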

HeLa [25] = experiment: Induction of apoptosis in human HeLa cells assessed as ROS production at 10 to 100 nM after 24 to 48 hrs by H2-DCFDA staining-based flow cytometry relative to control; assay type: functional, cell-based; summary of the method: as §6
LoVo [26] = experiment: Resistance index, ratio of IC50 for human LoVo/DX cells to IC50 for human LoVo cells; assay type: functional; summary of the method: as §2
[27] = Cytotoxicity against human LoVo/DX cells after 72 hrs by MTT assay; assay type: functional, cell-based; summary of the method: as §2
Jurkat [28] = experiment: Cell cycle arrest in human Jurkat cells assessed as accumulation at G2/M phase at >20 nM after 24 hrs by propidium iodide staining-based flow cytometry; assay type: functional; summary of the method: as §3
HeLa [29] = experiment: Induction of apoptosis in human HeLa cells assessed as early apoptotic cells at 10 to 100 nM by annexin V-FITC and propidium iodide staining-based flow cytometry; assay type: functional, cell-based; conditions: TDE = time-dependent effect; summary of the method: as §7
HT-29 [30] = experiment: Cell cycle arrest in human HT-29 cells assessed as accumulation at G2/M phase at 20 nM after 24 hrs by propidium iodide staining-based flow cytometry; assay type: functional; summary of the method: as §3
Jurkat [31] = experiment: Cell cycle arrest in human Jurkat cells assessed as accumulation at G2/M phase at 20 nM after 24 hrs by propidium iodide staining-based flow cytometry; assay type: functional; summary of the method: as §3

COC(=O)c1sc2c(C)cccc2c1Nc1cc(OC)c(OC)c(OC)c1
IC50 (HL-60): 4270 nM
IC50 (HeLa [1]): 1730 nM
IC50 (HT-29 [2]): 552 nM
IC50 (MCF7): 4550 nM
IC50 [3]: 1630 nM
IC50 (A549 [4]): 3930 nM

CC[C@]1(O)C[C@@H]2CN(CCc3c([nH]c4ccccc34)[C@@](C(=O)OC)(c3cc4c(cc3OC)N(C)[C@H]3[C@@](O)(C(=O)OC)[C@H](OC(C)=O)[C@]5(CC)C=CCN6CC[C@]43[C@@H]65)C2)C1 [VINBLASTINE]
Ratio IC50 (CCRF-CEM [5]): 105
IC50 [6]: 211 nM
IC50 (CCRF-CEM [7]): 2 nM

COc1ccc(/C=C\c2cc(OC)c(OC)c(OC)c2)cc1O [COMBRETASTATIN A4]
IC50 [3]: 5 nM

COC(=O)c1sc2ccc(C)cc2c1Nc1cc(OC)c(OC)c(OC)c1
IC50 (HL-60): 4720 nM
IC50 (HeLa [1]): 398 nM
IC50 (HT-29 [2]): 299 nM
IC50 (MCF7): 540 nM
IC50 [3]: 185 nM
IC50 (Jurkat [8]): 727 nM
IC50 (A549 [4]): 2810 nM

COC(=O)c1sc2ncccc2c1Nc1cc(OC)c(OC)c(OC)c1
IC50 (HL-60): 2920 nM
IC50 (HT-29 [2]): 542 nM
IC50 (MCF7): 2640 nM
IC50 [3]: 348 nM
IC50 (Jurkat [8]): 1110 nM
IC50 (A549 [4]): 3850 nM

COC(=O)c1sc2c(OC)cccc2c1Nc1cc(OC)c(OC)c(OC)c1
IC50 (HL-60): 25.6 nM
inhibition (Bos taurus [9]): 76%
IC50 [10]: 760 nM
inhibition (Bos taurus [11]): 54%
IC50 (HeLa [1]): 3.5 nM
IC50 (HT-29 [2]): 14.9 nM
IC50 (MCF7): 95 nM
IC50 [3]: 2.3 nM
IC50 (Jurkat [8]): 56.5 nM
IC50 (A549 [4]): 33 nM

COC(=O)c1sc2nc(C)ccc2c1Nc1cc(OC)c(OC)c(OC)c1
IC50 (HL-60): 0.4 nM
Activity (HeLa [12]): Dose-dependent effect
Ratio IC50 (A549 [13]): 1.2
Activity (HeLa [14]): >80%
IC50 (LoVo [15]): 1.9 nM
Activity (HT-29 [16]): Dose-dependent effect
Activity (HeLa [17]): tde
Activity (HeLa [18]): Active
Activity (HT-29 [19]): >80%
Ratio IC50 (CCRF-CEM [5]): 1.5
IC50 [6]: 4.2 nM
inhibition (Bos taurus [9]): 95%
IC50 [10]: 700 nM
IC50 [20]: 19.5 nM
Activity (HeLa [21]): Dose-dependent effect
inhibition (Bos taurus [11]): 78%
IC50 (HeLa [1]): 0.18 nM
Activity (HeLa [22]): Dose-dependent effect
Activity (Jurkat [23]): Dose-dependent effect
IC50 (HT-29 [2]): 0.35 nM
IC50 (MCF7): 0.53 nM
IC50 [3]: 0.5 nM
Activity (HeLa [24]): Active
IC50 (PBL): 3400 nM
Activity (HeLa [25]): Active
IC50 (Jurkat [8]): 0.6 nM
Ratio IC50 (LoVo [26]): 0.3
IC50 [27]: 0.5 nM
IC50 (A549 [4]): 16.2 nM
Activity (Jurkat [28]): >80%
Activity (HeLa [29]): tde
Activity (HT-29 [30]): Active
IC50 (CCRF-CEM [7]): 2.8 nM
Activity (Jurkat [31]): Active

CCOC(=O)c1sc2ccccc2c1Nc1cc(OC)c(OC)c(OC)c1
IC50 (HL-60): 5490 nM
IC50 (HeLa [1]): 3100 nM
IC50 (HT-29 [2]): 1610 nM
IC50 (MCF7): 6390 nM
IC50 [3]: 1900 nM
IC50 (Jurkat [8]): 3020 nM
IC50 (A549 [4]): 8530 nM

CCOC(=O)c1sc2cc(OC)ccc2c1Nc1cc(OC)c(OC)c(OC)c1
IC50 (HL-60): 31.6 nM
inhibition (Bos taurus [9]): 94%
IC50 [10]: 810 nM
inhibition (Bos taurus [11]): 77%
IC50 (HeLa [1]): 0.56 nM
IC50 (MCF7): 5.6 nM
IC50 [3]: 10.2 nM
IC50 (Jurkat [8]): 3.3 nM
IC50 (A549 [4]): 8.9 nM

From ChEMBL document CHEMBL2331329, “Synthesis and biological evaluation of 2-(alkoxycarbonyl)-3-anilinobenzo[b]thiophenes and thieno[2,3-b]pyridines as new potent anticancer agents” (J Med Chem, 2013)
